# From ChEMBL document CHEMBL1128251, “Antimalarial activity of new dihydroartemisinin derivatives. 6. alpha-Alkylbenzylic ethers” (J Med Chem, 1995)
# Assays:
# Plasmodium falciparum [1] = assay: In vitro antimalarial activity against Plasmodium falciparum D6 (Sierra Leone I); format: functional, organism-based
# In short: (§1)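 Clones D-6 and W-2 tested in parallel. Compounds dissolved in DMSO, diluted 400-fold in RPMI 1640 with 25 mM Hepes, 32 mM NaHCO3 and 10% human plasma, then serially diluted 2-fold over 11 concentrations. Parasites preexposed 48 h at 37 °C under 5% O2/5% CO2/90% N2, then [3H]hypoxanthine added for 18 h; DNA harvested, uptake counted by scintillation. IC50 from logistic dose-response model; arithmetic mean of ≥3 runs.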
# Plasmodium falciparum [2] = assay: In vitro antimalarial activity against Plasmodium falciparum W2 Indochina; format: functional, organism-based; in short: as §1
SMILES,IC50 (Plasmodium falciparum [1]) [ng/mL],IC50 (Plasmodium falciparum [2]) [ng/mL]
C[C@@H]1CCC2[C@@H](C)[C@@H](O[C@H](C)c3ccc(C(=O)O)cc3)O[C@@H]3O[C@@]4(C)CC[C@@H]1[C@@]23OO4 (some centres undefined),5.77,2.54
CCOC(=O)[C@H](O[C@H]1O[C@@H]2O[C@@]3(C)CC[C@H]4[C@H](C)CCC([C@H]1C)[C@@]24OO3)c1ccccc1 (some centres undefined),0.287,0.0938
CCOC(=O)C[C@H](O[C@H]1O[C@@H]2O[C@@]3(C)CC[C@H]4[C@H](C)CCC([C@H]1C)[C@@]24OO3)c1ccccc1 (some centres undefined),0.459,0.144
CCOC(=O)[C@@H](O[C@H]1O[C@@H]2O[C@@]3(C)CC[C@H]4[C@H](C)CCC([C@H]1C)[C@@]24OO3)c1ccccc1 (some centres undefined),0.509,0.227
C[C@@H]1CC[C@H]2[C@@H](C)C(=O)O[C@@H]3O[C@@]4(C)CC[C@@H]1[C@]32OO4 [ARTEMISININ],2.3,1.01
CCOC(=O)C[C@H](O[C@H]1O[C@@H]2O[C@@]3(C)CC[C@H]4[C@H](C)CCC([C@H]1C)[C@@]24OO3)c1ccc([N+](=O)[O-])cc1 (some centres undefined),0.246,0.0487
C[C@H](O[C@H]1O[C@@H]2O[C@@]3(C)CC[C@H]4[C@H](C)CCC([C@H]1C)[C@@]24OO3)c1ccc(C(=O)O)cc1 (some centres undefined),2.94,1.23
CO[C@H]1O[C@@H]2O[C@@]3(C)CC[C@H]4[C@H](C)CC[C@@H]([C@H]1C)[C@@]24OO3 [ARTEMETHER],0.869,0.301
COC(=O)c1ccc([C@H](C)O[C@H]2O[C@@H]3O[C@@]4(C)CC[C@H]5[C@H](C)CCC([C@H]2C)[C@@]35OO4)cc1 (some centres undefined),0.692,0.335
C[C@@H]1[C@H](OCc2ccc(C(=O)O)cc2)O[C@@H]2O[C@@]3(C)CC[C@@H]4[C@@H](C)CC[C@@H]1[C@]24OO3 [ARTELINIC ACID],4.87,2.08
CCOC(=O)C[C@@H](O[C@H]1O[C@@H]2O[C@@]3(C)CC[C@H]4[C@H](C)CCC([C@H]1C)[C@@]24OO3)c1ccccc1 (some centres undefined),0.496,0.213
C[C@@H]1CCC2[C@@H](C)[C@@H](O[C@H](CC(=O)O)c3ccc([N+](=O)[O-])cc3)O[C@@H]3O[C@@]4(C)CC[C@@H]1[C@@]23OO4 (some centres undefined),2.87,1.35
COC(=O)c1ccc([C@@H](C)O[C@H]2O[C@@H]3O[C@@]4(C)CC[C@H]5[C@H](C)CCC([C@H]2C)[C@@]35OO4)cc1 (some centres undefined),0.921,0.337
C[C@@H]1CCC2[C@@H](C)[C@@H](O[C@H](C)c3ccc(C(F)(F)F)cc3)O[C@@H]3O[C@@]4(C)CC[C@@H]1[C@@]23OO4 (some centres undefined),1.46,1.15
CCOC(=O)C[C@@H](O[C@H]1O[C@@H]2O[C@@]3(C)CC[C@H]4[C@H](C)CCC([C@H]1C)[C@@]24OO3)c1ccc([N+](=O)[O-])cc1 (some centres undefined),0.563,0.23
CCC[C@@H](Cc1ccccc1)O[C@H]1O[C@@H]2O[C@@]3(C)CC[C@H]4[C@H](C)CCC([C@H]1C)[C@@]24OO3 (some centres undefined),0.972,0.697
CCC[C@H](Cc1ccccc1)O[C@H]1O[C@@H]2O[C@@]3(C)CC[C@H]4[C@H](C)CCC([C@H]1C)[C@@]24OO3 (some centres undefined),3.05,1.92
